Most compounds without a hit are left out; they make up all but 2.8% or so of the library.
NPY-Y1 PAM-ag – potentiators or agonists of human neuropeptide Y receptor Y1; NPY-Y1 expressing cells, potentiator/agonist activation; activation, % at 3.6 µM; P25929; 0.37% of 220,000 active; in the data active means activation above about 33%, passing the limit was not always enough;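 further: cells stimulated with NPY at EC10 then isoproterenol at EC100; 0% = low agonist plus stimulus and 100% = saturating agonist plus stimulus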
NPY-Y1 antag – NPY-Y1 (human) receptor antagonism; inhibition, % at 3.6 µM; HEK293-CNG Y1 cells, membrane potential fluorescence; NPY at EC95, then isoproterenol; P25929; 1% of 200,000 active; AID 1040;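 active means inhibition above the campaign mean inhibition of all tested compounds plus 3 SD, cut at about 20% in these data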;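 further: 0% = DMSO wells given NPY plus isoproterenol and 100% = isoproterenol alone without NPY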
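Benchmarks – high control isoproterenol alone, low control NPY with isoproterenol · Material – HEK293 Y1/CNG channel cell line · Times – dye 3 h, compound 60 min room temperature, stimulation 45 min · Probe or stimulus – NPY (25 nM), isoproterenol (1 µM), Ro 20-1724 (25 µM) · Evaluation – % inhibition of NPY effect · Signal – fluorescence, membrane potential probe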
PGE2 EP2 inh – EP2 receptor (human) inhibition | C6 glioma cells expressing human EP2, cAMP TR-FRET; cells stimulated with saturating PGE2 | P43116 | 0.52% of 260,000 active | inhibition, % at 25 µM;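 active means percent inhibition above 40 after rounding to a whole number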;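 further: rat C6 glioma host cells with rolipram phosphodiesterase inhibitor present; the protocol text gives 20 µM as final concentration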
Target sequence (P43116 whole entry, looked up): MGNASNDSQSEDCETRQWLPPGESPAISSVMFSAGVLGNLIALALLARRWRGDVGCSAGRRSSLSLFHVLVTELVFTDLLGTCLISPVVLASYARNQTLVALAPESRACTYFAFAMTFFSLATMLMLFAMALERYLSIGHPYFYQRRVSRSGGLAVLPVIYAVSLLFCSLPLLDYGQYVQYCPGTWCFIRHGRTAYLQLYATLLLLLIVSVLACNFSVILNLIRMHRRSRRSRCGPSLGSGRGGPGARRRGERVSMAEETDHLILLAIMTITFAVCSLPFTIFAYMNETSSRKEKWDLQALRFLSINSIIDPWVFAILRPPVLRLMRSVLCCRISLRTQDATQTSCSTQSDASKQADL
EP2 mod – modulators of human EP2 prostaglandin E2 receptor; P43116; EP2-expressing cells, cAMP HTRF FRET, PGE2 co-stimulation; induction, % at 25 µM; 0.83% of 260,000 active; AID 940;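 active means compounds whose cAMP rise, as percent of the full-agonist control response, exceeds 60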;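 further: rat C6 glioma line stably carrying human EP2 under a CMV promoter; the protocol text gives 20 µM as final concentration; 100% = response of wells given 1 µM PGE2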
NPY-Y2 antag – blocks the human neuropeptide Y Y2 receptor | P49146 | NPY-Y2 expressing cells, antagonist mode | inhibition, % at 2.7 µM | 0.99% of 140,000 active | AID 793; in the data active means inhibition above about 17%;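 further: 0% = vehicle with agonist challenge and 100% = reference antagonist with challenge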
NPY-Y2 PAM-ag – potentiators or agonists of human neuropeptide Y receptor Y2. P49146. cells expressing NPY-Y2, potentiator/agonist read-out. 0.45% of 220,000 active. activation, % at 3.6 µM; in the data active means activation above about 27%;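 further: cells stimulated with NPY near EC25 plus isoproterenol at EC100; 0% = vehicle plus submaximal agonist and 100% = vehicle plus saturating agonist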
* hit, by the source's call; . = no result given; ! = not active in a repeat.

SMILES	NPY-Y1 PAM-ag	NPY-Y1 antag	PGE2 EP2 inh	EP2 mod	NPY-Y2 antag	NPY-Y2 PAM-ag
Cc1ccc(S(=O)(=O)N(Cc2ccc(Cl)cc2)c2ccccc2C(=O)NCc2ccco2)cc1	-110	29*	11	39	32*	-12
Cc1ccccc1S(=O)(=O)Nc1nc2ccccc2nc1N1CCc2ccccc2C1	-27	10	12	61*	11	-11
COC(=O)CSc1nnc(-c2ccc(S(=O)(=O)NCc3cccs3)cc2)o1	101*	-14	11	-28	2	84*
O=S(=O)(c1ccccc1Br)N1CCC(c2nc3ccccc3s2)CC1	.	.	16	-81	.	.
COc1ccc(CCN(C(=S)Nc2ccccc2)C2CC(=O)N(c3ccccc3)C2=O)cc1 (centres undefined)	37	-2	15	13	-4	37*
O=C(c1ccc(Br)cc1)c1cc([N+](=O)[O-])ccc1N1CCCCC1	-6	38*	4	48	17*	-11
COc1ccccc1N1CCN(C(c2ccc(F)cc2)c2nnnn2C(C)C)CC1 (centres undefined)	-13	24*	8	11	18*	4
O=C1CNCCCN2CCN(CCCNCC(=O)Nc3ccc(cc3)S(=O)(=O)c3ccc(cc3)NC(=O)CNCCCN3CCN(CCCNCC(=O)Nc4ccc(cc4)S(=O)(=O)c4ccc(cc4)N1)CC3)CC2	.	.	42*	7	.	.
Cc1cc(C)nc(NC(=O)c2ccc(C)c([N+](=O)[O-])c2)n1	4	7	14	13	1	-9
COc1ccc(C(=O)/C=C/Nc2ncccc2C)cc1OC	.	.	20	-75	.	.
O=C(O)/C=C/C(=O)N(Cc1ccccc1)Cc1ccco1	18	0	6	15	-1	8
COc1ccc(/C(O)=C2/C(=O)C(=O)N(CCCN3CCOCC3)C2c2cccnc2)c(C)c1 (centres undefined)	.	.	8	4	.	.
Cc1cc(C)nc(N2CCC(CNC(=O)Cc3ccc(F)cc3)CC2)n1	.	.	8	-9	.	.
COc1cccc(/C(O)=C2/C(=O)C(=O)N(CCN(C)C)C2c2ccc(OC)c(OC)c2)c1 (centres undefined)	.	.	9	-20	.	.
N#CCCN1CCCc2cc(N=Nc3ccc(C(F)(F)F)cc3)ccc21	73*	.	4	-28	.	54*
CCOC(=O)C1=C(C)N(C)C(=S)NC1c1cccc(Cl)c1Cl (centres undefined)	-8	9	9	64*	.	-9
C[C@@H](NCCc1ccc(O)cc1)[C@@H](O)c1ccc(O)cc1	.	.	9	17	.	.
CN1CCN(c2nc(-c3ccccc3)c3cc(Cl)ccc3n2)CC1	-50	12	24	19	14	-33
O=c1[nH]c2cc3c(cc2cc1C(c1nnnn1C1CCCC1)N1CCCCCC1)OCCO3 (centres undefined)	.	.	22	81*	.	.
CCCC(c1nnnn1Cc1ccco1)N(Cc1ccccc1)Cc1cc2cc(C)c(C)cc2[nH]c1=O (centres undefined)	.	.	9	25	.	.
Cc1nc2c3ccccc3nc(SCC(=O)N3CC(C)CC(C)C3)n2n1 (centres undefined)	6	2	.	7	4	-2
O=C1C(Nc2ccc(O)cc2)=C/C(=N/S(=O)(=O)c2cccs2)c2ccccc21	70*	-21	19	-83	.	68*
COC(=O)c1cc2sccc2n1Cc1nc(-c2ccc(Cl)cc2)oc1C	7	-1	7	27	1	-5
COc1cc(NC(=O)c2ccco2)c(OC)cc1NC(=O)c1cccc(C)c1	.	.	36	-46	.	.
COC(=O)COc1ccc2c(-c3ccc(OC)cc3)cc(=O)oc2c1	98*	2	10	41	5	98*
SMILES	NPY-Y1 PAM-ag	NPY-Y1 antag	PGE2 EP2 inh	EP2 mod	NPY-Y2 antag	NPY-Y2 PAM-ag
COc1ccc(CN(CCN(C)C)Cc2cccs2)cc1Br	.	.	9	-57	.	.
Cc1ccc(-c2cc(C(=O)N/N=C/c3c[nH]c4ccccc34)[nH]n2)cc1	4	-3	58*	-78	-1	17
Cn1c(=O)c2c(nc(NCc3ccccc3)n2Cc2ccc(F)cc2)n(C)c1=O	-10	12	13	64*	4	-2
Cc1ccnc(N=Cc2c(O)ccc3oc4c(c23)CCCC4)c1	14	-3	13	62*	-2	4
CCc1nn(CC(=O)N(Cc2cccnc2)C2CC2)c(=O)c2cc3sccc3n12	.	.	.	8	.	.
Cc1ccc2oc(=O)c3cc(C(=O)NCc4ccco4)sc3c2c1	4	22*	6	-12	45*	1
O=c1[nH]c(N2CCCCCC2)nc2c1CN(Cc1ccc(F)cc1)CC2	.	.	2	-115	.	.
Cc1c(C(=O)Nc2nc3ccccc3[nH]2)oc2ccccc12	-1	3	14	-1	5	0
O[C@@H](c1cc([C@@]23C[C@H]4CC[C@@H]2C[C@H](C4)C3)nc2c(Cl)cc(Cl)cc12)[C@@H]1CCCCN1	.	.	77*	19	.	.
CC(Oc1ccc(Cl)cc1)c1ccnn1S(=O)(=O)c1ccc(Cl)cc1 (centres undefined)	-9	21*	11	14	22*	-20
COc1ccc(/C(O)=C2/C(=O)C(=O)NC2c2cccnc2)cc1OC (centres undefined)	.	.	14	20	.	.
Cn1ncc(S(=O)(=O)Cc2ccccc2)c(Cl)c1=O	3	.	89*	-33	.	-12
Cc1ccc(-c2noc(CSc3nnc(Cc4ccccc4)n3-c3ccc(Cl)cc3)n2)cc1	-37	21*	0	-12	25*	-35
CCOC(=O)c1c(C)[nH]c(C)c1C(=O)CSc1nnnn1-c1ccccc1	-10	-1	15	64*	1	-11
CCc1cc2ccc(OC)cc2nc1SCC(=O)Nc1c(C)cccc1C	.	.	21	64*	.	.
COc1ccc2cc(CN(Cc3cccs3)C(c3nnnn3C3CCCC3)C(C)C)c(=O)[nH]c2c1 (centres undefined)	.	.	8	69*	.	.
Cc1ccc(C(=O)NC(=S)Nc2ccc3c(c2)OCCO3)c(C)c1	-17	22*	14	-13	8	-23
O=C(Nc1ccc(F)cc1)N1CCCC1c1nc(-c2cccnc2)n[nH]1 (centres undefined)	.	.	1	2	.	.
CCOC(=O)c1ccccc1NC(=O)CSc1nc2ccccc2o1	7	1	4	61*	11	12
CCCC(c1nnnn1Cc1ccccc1)N(Cc1cc2cccc(C)c2[nH]c1=O)C1CCCCC1 (centres undefined)	.	.	8	69*	.	.
CCCCCCCCCCn1c2c(c(=N)c3c1CCC3)CCC2	-88	92*	19	28	51*	-77
CCOC(=O)c1c(N)nn(C(=O)C(C)C)c1-c1ccccc1	10	2	10	63*	6	18
COc1cccc(NC(=O)CSc2nnc(COc3cccc(C)c3)n2C)c1	.	.	14	-41	.	.
CC1(C)Cc2ccccc2-c2nc3n(c(=O)c21)CCCS3	17	1	8	64*	.	4
O=C(CN1CCOCC1)Nc1ccccc1C(=O)O	4	-1	126*!	-5	1	10
OC(CNCCC(c1ccccc1)c1ccccc1)COc1ccccc1 (centres undefined)	96*	-9	1	-11	.	89*
CC1CCCC(C)N1C(=O)Cn1nc2c3ccccc3nc(C3CC3)n2c1=O (centres undefined)	.	.	6	0	.	.

Screening data deposited in PubChem by several laboratories.
